# From PubChem
# Compounds with a hit are over-represented: about 0.55% of the library has one in this group of screens.
# OXTR potentiate: human OXTR potentiation | P30559 | 0.061% of 320,000 active | activation, % at 3 µM | AID 2445 | CHO-OTR cells, Fluo-8 calcium fluorescence, potentiator mode; 0% = oxytocin EC15, 100% = EC100;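 active means activation above that plate's cutoff, the mean activation of tested compounds plus 3 SD, cut at about 6.6% in these data, passing the limit was not always enough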;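 further: 100% uses oxytocin at 75 nM as the full agonist control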
#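 Material: human OTR in CHO cells. Compound: 3.0 µM, one dose. Timing: compound 6 min at room temperature before oxytocin, 100 s read. Evaluation: % activation of max/min ratio relative to oxytocin controls. Replication: single well per compound, singlicate. Signal: Fluo-8 calcium dye fluorescence.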
# OXTR agonist: agonists of human oxytocin receptor. CHO-OTR cells, Fluo-8 calcium fluorescence; normalized: DMSO 0%, oxytocin 100%. 0.32% of 320,000 active. activation, % at 3 µM;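 active means activation above the mean of all tested compounds plus 3 SD, cutoff set per screening run, cut at about 20% in these data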;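 further: peak over basal fluorescence ratio from a 100 s FLIPR kinetic read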
# TRPN1 ag: zebrafish TRPN1 (NompC) channel agonism. activation, % at 3 µM. 0.18% of 220,000 active. HEK293 zebrafish TRPN1-YFP, Fluo-8 calcium fluorescence; 100% = response to 87 µM carbachol;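 active means activation above its plate's cutoff, the mean activation of test wells on that plate plus 3 SD, cut at about 19% in these data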;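 further: 0% = DMSO alone and 100% = 87 µM carbachol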
#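 Material: zebrafish TRPN1-YFP in HEK293 cells. Doses: one dose of 3 µM, 0.3% DMSO. Incubation: dye 1 h 37 °C plus 30 min RT. Measured by: intracellular calcium fluorescence with Fluo-8.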
# TRPML3 ag: activates the human TRPML3 channel. activation, % at 3 µM. 0.29% of 220,000 active. Q8TDD5. HEK293 TRPML3-YFP, Fluo-8 calcium fluorescence; 100% = the carbachol control signal;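 active means activation above its plate's cutoff, the mean activation of the plate's test wells plus 3 SD, cut at about 12% in these data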;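 further: 0% = DMSO only wells and 100% = carbachol wells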
#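 Test system: TRPML3-YFP stable HEK293 cells. Doses: single point at 3 µM. Incubation: dye loading 1 h 37 °C then 30 min ambient, 125 s read. Signal: Fluo-8 calcium dye fluorescence, ex 470-495, em 515-575 nm. Measure: percent activation from peak-to-basal fluorescence ratio, scaled between DMSO and carbachol.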
# V1R ag counter: counter-screen for oxytocin receptor agonists: human V1a receptor agonists. P37288. activation, % at 3 µM. CHO-V1R cells, Fluo-8 calcium fluorescence, agonist mode; 0% DMSO, 100% 3 nM vasopressin. 0.25% of 320,000 active. AID 2797;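 active means activation above the mean activation of all tested compounds plus 3 SD, per screening run, cut at about 20% in these data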;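 further: signal is peak over basal fluorescence ratio across a 100 second FLIPR read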
# Target sequence (P37288 whole entry, looked up): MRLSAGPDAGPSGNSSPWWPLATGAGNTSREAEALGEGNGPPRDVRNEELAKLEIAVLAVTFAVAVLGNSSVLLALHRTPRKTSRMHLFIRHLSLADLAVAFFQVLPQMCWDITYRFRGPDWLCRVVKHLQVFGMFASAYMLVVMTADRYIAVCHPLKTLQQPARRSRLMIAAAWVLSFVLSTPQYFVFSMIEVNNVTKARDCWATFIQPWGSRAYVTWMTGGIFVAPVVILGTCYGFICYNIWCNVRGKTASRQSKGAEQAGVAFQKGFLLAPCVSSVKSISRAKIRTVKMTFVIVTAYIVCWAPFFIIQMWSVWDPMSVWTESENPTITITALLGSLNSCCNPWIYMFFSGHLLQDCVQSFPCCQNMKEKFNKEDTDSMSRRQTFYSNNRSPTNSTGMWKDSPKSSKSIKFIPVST
# OXTR ag confirm: human OXTR agonism, confirmation | 20% of 390 active | activation, % at 3 µM | shares compounds with OXTR agonist | AID 434963 | CHO-OTR cells, Fluo-8 calcium fluorescence, agonist;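 active means mean activation above about 20% derived from the earlier single-dose screen, limit read from the data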;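 further: peak over minimum fluorescence ratio per well during a 100 second FLIPR read; 0% = DMSO alone and 100% = oxytocin high control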
# V1aR counter 3x: V1R agonism in triplicate, counter-screen for OXTR agonists; shares compounds with OXTR agonist; CHO-V1R cells, Fluo-8 calcium fluorescence, agonist; activation, % at 3 µM; 10% of 390 active; AID 434991;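 active means mean activation over triplicate exceeds the hit threshold set in the earlier primary screen, cut at about 20% in these data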;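 further: peak over basal fluorescence ratio within a 100 second read; 0% = DMSO alone and 100% = 3 nM vasopressin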
# * hit, by the source's call; . = no result given.
SMILES,OXTR potentiate,OXTR agonist,TRPN1 ag,TRPML3 ag,V1R ag counter,OXTR ag confirm,V1aR counter 3x
COC(=O)CCN(C(=O)C1C2CC3CC(C2)CC1C3)c1ccccn1 (centres undefined),-7,0,0,0,0,.,.
CCC1(c2ccccc2)NC(=O)N(CC(=O)Nc2cccnc2Cl)C1=O (centres undefined),-3,4,.,.,2,.,.
Cc1cc(CNC(=O)CC2C(=O)NCCN2Cc2ccc(-c3ccccc3)cc2)nn1C (centres undefined),-4,0,0,0,0,.,.
Cc1ccc(N2C(=O)c3ccc(C(=O)N4CCN(c5ccc(C)c(C)c5)CC4)cc3C2=O)cc1,-3,0,-1,1,0,.,.
CN(C)Cc1c(O)ccc2ccccc12,-2,2,-2,1,0,.,.
CC[C@H](C)[C@H](NC(=O)CNC(=O)COc1cc2c(c3oc(=O)cc(C)c13)CCC(C)(C)O2)C(=O)O,-8,1,.,.,1,.,.
O=C(NCc1cccnc1)c1ccc(Cl)c(S(=O)(=O)N2CCCCCC2)c1,-4,2,9,3,4,.,.
COc1cccc(CNCCc2c[nH]c3ccccc23)c1OCc1ccccc1,-16,29*,-2,0,15,17,16
Cc1ccc(C(=O)NC(=S)NNC(=O)c2ccccc2O)cc1,-23,22*,.,.,11,35*,30*
CN1CCN(S(=O)(=O)c2ccc(N(C)Cc3ccc(C(F)(F)F)cc3)c([N+](=O)[O-])c2)CC1,-12,20*,.,.,16,10,6
COc1ccc(CNc2ncnc3c2[nH]c2ccccc23)cc1,-16,26*,15,11,16,22*,18
C#CCOCCOCCOCCNc1nc(N2CCN(C(=O)CCCCCCCCCCNC(=O)[C@H](CCCCN)n3cc(C)nn3)CC2)nc(N2CCN(C(=O)CCCCCCCCCCNC(=O)[C@H](CCCCN)n3cc(CCCC(=O)O)nn3)CC2)n1,-8,2,.,.,6,.,.
O=C(COC(=O)c1cc2c(s1)CCCCC2)NC1CCS(=O)(=O)C1 (centres undefined),-11,4,.,.,3,.,.
CN(C)Cc1c(O)ccc2oc(Cc3ccccc3)cc12,-19,23*,2,2,14,1,1
CCOC(=O)c1cc2n(c1/N=C/N(C)C)-c1ccccc1C2=O,-11,24*,1,1,15,26*,33*
Cc1ccccc1COC(=O)CCCC1=NS(=O)(=O)c2ccccc2N1,-15,24*,.,.,17,17,14
CCOc1cc(CNCCO)cc(Br)c1OCc1ccc(Cl)cc1Cl,-18,21*,1,2,4,15,1
CC(=O)Nc1ccc(NC(=O)COC(=O)C2(c3ccc(Cl)cc3)CCCC2)cc1,-11,20*,11,4,18,13,12
O=C1C=C(O)CC(c2ccc(Cl)c(Cl)c2)C1 (centres undefined),-12,1,1,1,0,.,.
CCCCCCCCCCCCCCCC[N+](C)(C)CC,-9,21*,.,.,4,21*,0
CCN(CC)C(=O)C1CCN(Cc2cn(C)nc2-c2ccc(Oc3ccccc3)cc2)CC1,-6,0,0,1,2,.,.
COc1cc(CNCC(O)c2ccccc2)ccc1OCc1ccc(Cl)nc1 (centres undefined),-12,20*,2,1,9,10,3
O=C(NCCN1CCOCC1)c1ccc(Cl)c(S(=O)(=O)N2CCCCC2)c1,-4,1,.,.,2,.,.
CCCCN(CCCC)c1ccc(C(=O)c2ccccc2C(=O)O)c(O)c1,-12,34*,2,1,16,4,3
COc1cc(CNCCc2c[nH]c3ccccc23)ccc1OCc1ccccc1F,-10,22*,0,1,11,13,5
SMILES,OXTR potentiate,OXTR agonist,TRPN1 ag,TRPML3 ag,V1R ag counter,OXTR ag confirm,V1aR counter 3x
N#CNC(=Nc1ccc(F)cc1)SCc1ccccc1,-12,-1,2,1,1,.,.
CC(C)(C)N(NC(=O)Nc1ccc(Cl)c(Cl)c1)C(=O)c1ccccc1,-27,20*,8,3,8,10,10
CN1C(=O)c2cccc3c(Cl)ccc(c23)C1=O,-1,-2,1,1,0,.,.
Cc1cccc(NC(=O)c2ccc(S(=O)(=O)N3CCCCC3)cc2)c1,-2,0,.,.,2,.,.
CN(C)NC(=S)Nc1cccc(C(F)(F)F)c1,4,-1,0,0,0,.,.
Nc1ccc(Br)c2c1C(=O)c1ccccc1C2=O,-13,34*,12,9,10,6,3
CC(/C=N/n1c(-c2ccc(C)cc2)n[nH]c1=S)=C\c1ccco1,-1,-1,-2,0,-1,.,.
Cc1cc(NC(=O)c2cccc(S(=O)(=O)N3CCOCC3)c2)no1,-16,1,2,2,-1,.,.
COc1ccc(C(C(=O)NC2CCCC2)N(CC2CCCO2)C(=O)Cc2cccs2)cc1OC (centres undefined),0,-1,-1,0,1,.,.
Cc1ccnc(N/C=C(\C#N)c2nc(-c3cccc(Br)c3)cs2)c1,-9,31*,4,2,20,128*,162*
CCOc1ccc(CN(C)c2ccc(S(=O)(=O)N3CCN(C)CC3)cc2[N+](=O)[O-])cc1OC,-12,22*,.,.,12,10,9
Cc1cccc(NC(=O)C2(c3ccc([N+](=O)[O-])cc3)CCCC2)c1,-25,22*,8,2,17,7,3
CC(=O)c1ccc(NC(=O)CN2CCCCCC2)cc1,-7,21*,.,.,1,1,0
Cc1ccc(-c2nn(-c3ccccc3)cc2CSC(=N)N)cc1,-12,24*,2,1,12,4,5
O=C(Nc1nc(-c2ccc(S(=O)(=O)N3CCCCCC3)cc2)cs1)c1cccs1,-5,0,2,1,0,.,.
O=C(Nc1nc(-c2nc3ccccc3s2)cs1)c1ccc(S(=O)(=O)N2CCOCC2)cc1,-15,21*,1,0,16,6,8
CCOc1ccc(NC(=O)C(C)Oc2ccc(C#N)cc2)cc1S(=O)(=O)N1CCCC1 (centres undefined),-10,20*,.,.,9,16,8
COc1ccc(CCn2c(-c3cc([N+](=O)[O-])cc([N+](=O)[O-])c3)nc3nc4ccccc4nc32)cc1,0,0,-1,1,1,.,.
CCC[C@@H]1C[C@@H](C(=O)NC(C(C)Cl)[C@H]2O[C@H](SC)[C@H](O)[C@@H](O)[C@H]2O)N(C)C1 (some centres undefined),6,0,.,.,0,.,.
O=C1/C(=C/c2ccccc2)N=C(N2CCOCC2)N1c1cccc(Cl)c1,-10,26*,-2,-1,7,10,7
